Laboratory results as given in paper PMC8349541 (OncoTargets and therapy, 2021).
Values belong to the compound of their own block, whether it stands above or below them.

How the values were obtained:
[1] = system: SVG p12 normal brain cell line; experiment: MTS cell viability assay, SVG p12; format: cell-based, human
[2] = system: NHA (normal human astrocyte); experiment: MTS cell viability assay, NHA; format: cell-based
LN229 glioma cells [3] = experiment: MTS cell viability assay, LN229; format: cell-based, human
Outline: (§1)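 Cells in DMEM with 10% FBS and penicillin/streptomycin at 37°C under 5% CO2, seeded in 96-well plates (LN229 3000, GBM8401 2000 cells per well). Exposed to test compound for 24 h, then incubated 2 h with MTS reagent added to the medium. Absorbance read at 490 nm, and IC50 determined from the viability data.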

GBM8401 glioma cells [4] = experiment: MTS cell viability assay, GBM8401; format: cell-based, human
Outline: as §1

LN229 glioma cells [5] = experiment: BrdU proliferation assay, LN229; format: cell-based, human; conditions: for effect on cell proliferation: LN229, 48 h, single dose
GBM8401 glioma cells [6] = experiment: BrdU proliferation assay, GBM8401; format: cell-based, human; conditions: GBM8401, 48 h; for effect on cell proliferation: single dose
LN229 glioma cells [7] = experiment: Wound healing migration assay, LN229; format: cell-based, human; conditions: LN229, 16 h wound healing, dosage under IC50
Outline: (§2)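 Cells plated at 1×10^5 per well in 12-well plates at 37°C, 5% CO2. At 90% confluence the medium was removed and the monolayer scratched with a 200 μL pipette tip, then washed three times. Wound imaged at 0 and 16 h, and migration calculated from the change in wound area, with 0 h DMSO-control area set to 100%.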

GBM8401 glioma cells [8] = experiment: Wound healing migration assay, GBM8401; format: cell-based, human; conditions: GBM8401, 16 h wound healing, dosage under IC50
Outline: as §2

LN229 glioma cells [9] = experiment: Colony formation assay, LN229; format: cell-based, human; conditions: LN229, cultured 2 weeks
Outline: (§3)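 Cells seeded at 3000 per well in 6-well plates and grown 2 weeks, with test compound added on day 3. Colonies fixed in methanol and stained with 0.5% crystal violet. Image analysis counted colonies larger than 0.1 mm in diameter. Mean ± s.d., n = 3.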

GBM8401 glioma cells [10] = experiment: Colony formation assay, GBM8401; format: cell-based, human; conditions: GBM8401, cultured 2 weeks
Outline: as §3

LN229 glioma cells [11] = experiment: Cell cycle analysis; format: cell-based, human; conditions: LN229, 48 h, low-dose
Outline: (§4)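 Treated 48 h, then fixed in 70% ethanol at 4°C and held overnight at −20°C. Washed twice in cold PBS containing 1% FBS, then stained with PI solution containing Tween 20 and RNase A for 30 min at 37°C in the dark. DNA content read by flow cytometry. Mean ± s.d., n = 3, against control by t test or one-way ANOVA.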

GBM8401 glioma cells [12] = experiment: Cell cycle analysis; format: cell-based, human; conditions: GBM8401, 48 h, low-dose
Outline: as §4

[13] = Homo sapiens, Glioma cell, 24 h
[14] = SVG p12, MTS assay, 24 h treatment

IC50 (LN229 glioma cells [3]; Homo sapiens, LN-229, 24 h): 5.85 µM
IC50 (GBM8401 glioma cells [4]; [13]): 6.31 µM
Compound: COc1cc(/C=C/C(=O)CC(=O)/C=C/c2ccc(O)c(OC)c2)ccc1O [Curcumin]
IC50 ([1]; Homo sapiens, SVGp12, 24 h): 4.19 µM
IC50 ([2]; Homo sapiens, Astrocyte, 24 h): 22.2 µM
effect on cell proliferation (LN229 glioma cells [5]): suppressed cell proliferation
effect on cell proliferation (GBM8401 glioma cells [6]): suppressed cell proliferation
effect on migration (LN229 glioma cells [7]): dose-dependently inhibited the migration
effect on migration (GBM8401 glioma cells [8]): dose-dependently inhibited the migration
effect on colony formation (LN229 glioma cells [9]): inhibited colony formation
effect on colony formation (GBM8401 glioma cells [10]): inhibited colony formation

IC50 (LN229 glioma cells [3]; Homo sapiens, LN-229, 24 h): 26.8 µM
IC50 (GBM8401 glioma cells [4]; [13]): 32.4 µM
Compound: O=C(/C=C/c1ccc(O)cc1)CC(=O)/C=C/c1ccc(O)cc1 [Bisdemethoxycurcumin]
IC50 ([1]; Homo sapiens, SVGp12, 24 h, SVG p12, MTS assay, 24 h treatment): 30 µM
IC50 [1, 14]: 29.2 µM
IC50 ([2]; NHA, MTS assay, 24 h treatment): 31.9 µM
effect on cell viability (LN229 glioma cells [3]; LN229, low-dose): slightly increased cell viability
effect on cell viability (GBM8401 glioma cells [4]; GBM8401, low-dose): slightly increased cell viability
effect on S phase (LN229 glioma cells [11]): increased S phase not significantly
effect on S phase (GBM8401 glioma cells [12]): increased S phase not significantly
dose effect on cell proliferation (BrdU M1) (LN229 glioma cells [5]; LN229 (printed LN299), 48 h): dose-dependently increased M1
effect on cell proliferation (LN229 glioma cells [5]): significantly increased the cell proliferation
dose effect on cell proliferation (BrdU M1) (GBM8401 glioma cells [6]): dose-dependently increased M1
effect on cell proliferation (GBM8401 glioma cells [6]): significantly increased the cell proliferation
effect on migration (LN229 glioma cells [7]): had no effect on the migration
effect on migration (GBM8401 glioma cells [8]): had no effect on the migration
effect on colony formation (LN229 glioma cells [9]): dose dependently increased colony formation
effect on colony formation (GBM8401 glioma cells [10]): dose dependently increased colony formation

IC50 (LN229 glioma cells [3]; LN229, MTS assay, 24 h treatment): 24.5 µM
IC50 (GBM8401 glioma cells [4]; GBM8401, MTS assay, 24 h treatment): 17.7 µM
Compound: Demethoxycurcumin
IC50 [1, 14]: 30 µM
IC50 ([2]; NHA, MTS assay, 24 h treatment): 11.3 µM
effect on cell proliferation (LN229 glioma cells [5]): promoted cell proliferation
effect on cell proliferation (GBM8401 glioma cells [6]): reduce
effect on migration (LN229 glioma cells [7]): had no effect on the migration
effect on migration (GBM8401 glioma cells [8]): had no effect on the migration
effect on colony formation (LN229 glioma cells [9]): suppressed colony formation in LN229 cells only in high-dose manner
effect on colony formation (GBM8401 glioma cells [10]): not in GBM8401 cells
